Bioassay records (PubChem BioAssay)
An excerpt weighted towards active compounds, which were near 3.1% of everything screened.
IMP-1 inhibitor: IMP-1 metallo-beta-lactamase inhibitors, primary screen, biochemical, epi-absorbance readout, Pseudomonas aeruginosa enzyme; purified IMP-1, nitrocefin hydrolysis, epi-absorbance fluorescence; inhibition, % at 5.6 µM; metallo-beta-lactamase IMP-1 (Pseudomonas aeruginosa); actives 0.45% (n = 290,000);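 active = inhibition above the mean plus 3 SD of all compounds in the same screening run, cut at about 4.5% in these data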
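Test system: recombinant IMP-1 enzyme, purified / Medium: HEPES buffer pH 7.1 with ZnSO4 and Brij 35 / Doses: single dose, 5.6 µM / Times: 25 °C, 15 min preincubation, 25 min reaction / Detection: Epi-absorbance via hydrolysed-nitrocefin quenching of white-plate fluorescence, 480/530 nm, EDTA stop / Evaluation: percent inhibition from optical density relative to buffer-blank wells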
VIM-2 inhibitor: VIM-2 metallo-beta-lactamase inhibitors, primary screen, biochemical, epi-absorbance readout, Pseudomonas aeruginosa enzyme | purified VIM-2, nitrocefin hydrolysis, epi-absorbance fluorescence | inhibition, % at 5.6 µM | actives 0.89% (n = 290,000);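 active = inhibition above the mean of all tested compounds plus 3 SD, cutoff set per screening run, cut at about 7.5% in these data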;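 note: red hydrolysis product quenches plate fluorescence so inhibitors raise well fluorescence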
UBC9 SUMO inh: inhibitors of in vitro SUMOylation cascade, primary screen, biochemical, HTRF, uHTS | HTRF SUMOylation assay, SAE1/SAE2 + UBC9 | inhibition, % at 35 µM | actives 0.36% (n = 290,000); in the data active = inhibition above about 50%, passing the limit was not always enough
Target sequence (P63279 whole entry, looked up): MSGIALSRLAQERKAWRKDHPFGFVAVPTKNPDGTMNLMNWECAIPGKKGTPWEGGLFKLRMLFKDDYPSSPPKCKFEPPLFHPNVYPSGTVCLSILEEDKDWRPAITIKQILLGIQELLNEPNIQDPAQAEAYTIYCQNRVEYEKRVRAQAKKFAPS
HCV NS3 hel inh: inhibitors of HCV NS3 helicase, primary screen, biochemical, Cy5 molecular beacon fluorescence; inhibition, % at 10.9 µM; Hepatitis C virus NS3 helicase; actives 0.56% (n = 290,000); NS3 helicase DNA unwinding;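 active = inhibition above the mean of all tested compounds plus 3 SD, set per campaign, cut at about 35% in these data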
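Material: hepatitis C virus NS3 helicase domain fragment enzyme; measured by: Cy5 fluorescence, 0 and 60 min reads; control set: DMSO and thioflavine S; incubation: 60 min unwinding reaction at 25 °C after ATP addition; read-out basis: % inhibition from 60/0 min fluorescence ratio, DMSO 0%, thioflavine S 100%; repeats: singlicate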
core dimer inh: inhibitors of HCV core protein dimerization, primary screen, biochemical, TR-FRET, high-throughput; TR-FRET GST/Flag-core106 dimerization, 1536-well; inhibition, % at 5 µM; actives 0.33% (n = 300,000);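 active = inhibition above the mean of all tested compounds plus 3 SD, set per screening campaign, cut at about 45% in these data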
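Material: Tagged HCV core106 pair (GST and Flag) | Amount: GST-core106 13.5 nM, Flag-core106 17 nM | Medium: KF-containing HEPES buffer, pH 7.45, DTT, CHAPS, BSA | Reagent: Eu donor and XL665 acceptor anti-tag antibodies | Schedule: 4 h at 22.5 °C | Technique: Time-resolved FRET, ex 340 nm, em 617 and 671 nm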
PHOSPHO1 block: PubChem AID 1565 | Phosphoethanolamine/phosphocholine phosphatase (Homo sapiens), Q8TCT1 | recombinant PHOSPHO1, absorbance phosphatase assay | inhibition, % at 13.3 µM | actives 1.1% (n = 290,000); in the data active = inhibition above about 60%
Target sequence (Q8TCT1 whole entry, looked up): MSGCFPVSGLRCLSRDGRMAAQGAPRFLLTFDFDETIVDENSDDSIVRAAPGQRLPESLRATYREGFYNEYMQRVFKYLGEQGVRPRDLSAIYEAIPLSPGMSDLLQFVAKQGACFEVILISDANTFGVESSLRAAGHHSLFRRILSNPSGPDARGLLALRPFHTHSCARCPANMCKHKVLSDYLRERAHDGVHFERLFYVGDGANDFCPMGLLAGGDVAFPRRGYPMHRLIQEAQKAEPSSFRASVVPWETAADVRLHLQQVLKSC
Of the large screens only hits and unclear results are named; the others gave an inactive call.

COc1ccccc1Nc1ncc(-c2cccs2)s1	core dimer inh 50, PHOSPHO1 block 82
COc1ccc(-n2nnnc2SCC(=O)c2ccc(O)c(O)c2)cc1	none
COc1ccc(CCc2nnc(CCC(=O)N(C)Cc3ccncc3C)o2)cc1	PHOSPHO1 block 64
O=C1Nc2ccccc2SC(c2ccccc2)C1O (stereo unspecified)	core dimer inh 83
Cc1nn(CCc2n[nH]c(=S)n2-c2ccc(F)c(Cl)c2)c(C)c1[N+](=O)[O-]	VIM-2 inhibitor 9.7
Cc1ccccc1NC(=O)c1nnn(-c2ccc3c(c2)OCCO3)c1N	none
O=C(CCC(=O)c1ccc[nH]1)c1ccc(Cl)cc1	core dimer inh 53
N#Cc1cnn2c(-c3ccccc3)ccnc12	UBC9 SUMO inh 50.3
Cc1ccc(-n2c(C3CC3c3ccc(Cl)cc3)n[nH]c2=S)cc1 (stereo unspecified)	PHOSPHO1 block 97
N#Cc1cc2cc3c(cc2nc1NCCNC(=S)NCCCN1CCOCC1)OCO3	none
Cc1ccc(NC(=S)NNC(=O)c2c(Cl)c(C)nn2C)cc1	PHOSPHO1 block 68
Cc1cnc(NC(=O)c2ccc3c(c2)C(=O)N(Cc2cccnc2)C3=O)s1	PHOSPHO1 block 63
Cc1cccc(OCC(=O)N(Cc2ccco2)C2CCS(=O)(=O)C2)c1C (stereo unspecified)	none
CC1(C)Cc2c(c(N3CCOCC3)nc3sc4c(=O)[nH]cnc4c23)CS1	PHOSPHO1 block 108.2
Cc1nnc(SCc2nc3sc4c(c3c(=O)[nH]2)CCCC4)[nH]c1=O	none
CCOC(=O)c1cc(N)cc([N+](=O)[O-])c1	none
O=[N+]([O-])c1ccc(N2CCCCC2)cc1N1CCOCC1	none
Cc1ncc([N+](=O)[O-])n1CC(=O)N/N=C/c1ccccc1F	PHOSPHO1 block 68
CC(=O)c1cc(CN2CCC(C(=O)Nc3ccc(-n4nc(C)cc4C)cc3)CC2)cs1	none
Cc1cc(C)c2c(c1)C1C=CCC1C(c1ccc(S(=O)(=O)N3CCOCC3)cc1)N2 (stereo unspecified)	IMP-1 inhibitor 5.8, core dimer inh 63
OCCN1CCN(C(=S)c2ccc(Cl)cc2)CC1	none
COc1ccc(C(=O)Nc2cccc(/C=C(\CCC(=O)O)c3nc4ccccc4s3)c2)cc1	core dimer inh 64.1
Fc1ccc(-c2n[nH]c(=S)n2-c2ccc3c(c2)OCCO3)cc1	VIM-2 inhibitor 9.2
CCCn1c(SCc2nc3sc(C)c(C)c3c(=O)[nH]2)nc2ccccc2c1=O	PHOSPHO1 block 69
COCCCNC(=O)c1ccc(N2CCCC2)c(NS(=O)(=O)c2ccc(C)cc2)c1	PHOSPHO1 block 64
C1CSC2(N1)C1CC3CC2CC(C1)C31NCCS1 (stereo unspecified)	PHOSPHO1 block 61
O=C(NC1(O)C(=O)c2ccccc2C1=O)c1ccc(C(F)(F)F)cc1	UBC9 SUMO inh 90
COc1ccc(/C(N)=N/OC(=O)/C=C/c2ccccc2)cc1	none
O=C(CN1C(=O)S/C(=C/c2cccn2-c2ccc(O)cc2)C1=O)N1CCCC1	VIM-2 inhibitor 9.0
CCOC(=O)c1sc(-c2ccc(Cl)cc2Cl)nc1O	none
O=C1COc2ccc(C(=O)COC(=O)Cc3ccc(F)cc3)cc2N1	none (no result: IMP-1 inhibitor, VIM-2 inhibitor, UBC9 SUMO inh, HCV NS3 hel inh, PHOSPHO1 block)
COc1ccc(C(CNc2ncnc3sc(C)c(C)c23)N(C)C)cc1 (stereo unspecified)	VIM-2 inhibitor 8.8
CN(c1ccccc1)S(=O)(=O)c1ccc(C(=O)Nc2nccs2)cc1	none
CCC1(CC)NC(=O)N(CC(=O)Nc2sc3c(c2C(N)=O)CCC3)C1=O	core dimer inh 82.6
O=C1NC[C@H](CC2CCCCC2)N(CCc2cccc(F)c2)C1=O	none (no result: IMP-1 inhibitor, VIM-2 inhibitor, UBC9 SUMO inh, HCV NS3 hel inh, PHOSPHO1 block)
COC(=O)c1cc(S(=O)(=O)NCc2ccc3c(c2)OCO3)cn1C	PHOSPHO1 block 64 (no result: UBC9 SUMO inh)
Cc1cc(C(=O)NC(C)C2CCCO2)no1 (stereo unspecified)	PHOSPHO1 block 60.0
Cc1ccc(C)c(NC(=S)N(C)CCO)c1	none
O=C(Nc1ccc(-n2nncc2-c2ccco2)cc1)c1cc2ccccc2oc1=O	core dimer inh 77 (no result: UBC9 SUMO inh)
CCNc1ccc(Br)cc(C(=O)/C=C/c2ccccc2Cl)c1=O	IMP-1 inhibitor 10.6 (no result: UBC9 SUMO inh, PHOSPHO1 block)
CCN(CC)C(=O)c1sc2nc(-c3ccncc3)[nH]c(=O)c2c1C	UBC9 SUMO inh 52
Cc1csc(NC(=O)CSc2nccn2C)n1	none
CC(=O)Nc1cc(OC(C)=O)c2nonc2c1OC(C)=O	UBC9 SUMO inh 101
NC(=O)CSc1ncc(-c2ccc([N+](=O)[O-])cc2)[nH]1	none
COc1ccc(Cl)cc1N(CC(=O)Nc1ccc2c(c1)OCO2)S(C)(=O)=O	PHOSPHO1 block 69.2
Cc1ccc(C)c(NC(=S)N2CCC(NC(=O)c3ccccc3)CC2)c1	none
COC(=O)c1cccc(NC(=O)CC2C(=O)NCCN2C(=O)c2ccc(F)cc2F)c1 (stereo unspecified)	none
COc1ccc(-c2oc(NC(=O)CSc3ncn[nH]3)c(C#N)c2-c2ccc(OC)cc2)cc1	PHOSPHO1 block 71
CC(=O)NCCc1nc2cc(NC(=O)c3cccs3)ccc2n1C	none
COc1ccc(S(=O)(=O)N2CCCOC2CNC(=O)C(=O)NCCCn2ccnc2)cc1 (stereo unspecified)	PHOSPHO1 block 61
COc1cc2sc3ccc(C#CC4(O)CCCCC4)cc3c(=O)c2cc1OC	none (no result: IMP-1 inhibitor, VIM-2 inhibitor, UBC9 SUMO inh, HCV NS3 hel inh, PHOSPHO1 block)
CC(c1ccccc1)C1CC(=O)N(c2cc(Cl)ccn2)C1=O (stereo unspecified)	IMP-1 inhibitor 14.7
O=C(N/N=C/c1ccc([N+](=O)[O-])o1)c1cn(-c2ccccc2)nc1-c1ccc(Cl)cc1	core dimer inh 46
CC(C)c1ccc(-c2c(C#N)c(N)nc(SCC(=O)N3CCCCC3)c2C#N)cc1	core dimer inh 47
Cc1cccc(-n2cc(CN3CCN(Cc4nccn4C)CC3)c(-c3cccc(F)c3)n2)c1	PHOSPHO1 block 61.1
COc1ccc(S(=O)(=O)NCC(=O)NCCc2ccc(OC)c(OC)c2)cc1	none (no result: IMP-1 inhibitor, VIM-2 inhibitor, UBC9 SUMO inh, HCV NS3 hel inh, PHOSPHO1 block)
Nc1nc(N)c2[nH]c(-c3ccccc3)nc2n1	none (no result: core dimer inh)
c1ccc(N2CCN(c3ncnc4c3oc3ccccc34)CC2)cc1	none
CS(=O)(=O)c1cccc(C(=O)N(CCc2ccccc2)Cc2cccs2)c1	none
